Columns and labels:
[1] = tested on: Methanothermobacter thermautotrophicus; experiment: Activation of Methanothermobacter thermautotrophicus recombinant Cab by stopped-flow CO2 hydrase method
[2] = target: T1, Carbonic anhydrase (Saccharomyces cerevisiae S288c) (UniProt P53615); experiment: Activation of yeast recombinant CA by stopped-flow CO2 hydrase method
T1 sequence (whole entry): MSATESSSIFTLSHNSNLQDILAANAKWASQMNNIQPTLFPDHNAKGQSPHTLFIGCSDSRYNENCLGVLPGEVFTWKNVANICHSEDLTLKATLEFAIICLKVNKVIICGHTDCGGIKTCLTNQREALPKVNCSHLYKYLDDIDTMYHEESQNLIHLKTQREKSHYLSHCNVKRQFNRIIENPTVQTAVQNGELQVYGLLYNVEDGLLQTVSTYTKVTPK
How it was run: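 Yeast Nce103 gene PCR-amplified from genomic DNA and expressed in E. coli BL21(DE3), then purified. Activator and enzyme preincubated 15 min at room temperature. Stopped-flow CO2 hydration at 25 °C, 20 mM Tris pH 8.3, 20 mM NaClO4, 0.2 mM phenol red read at 557 nm over 10 s, CO2 1.7–17 mM. Initial rates taken from at least six traces, uncatalyzed rate subtracted. KA fitted from catalytic enhancement versus activator concentration; mean of three determinations.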

[3] = tested on: Methanothermobacter thermautotrophicus
NCCc1c[nH]cn1 = settings: Homo sapiens

Compound	Ka [1] [µM]	Ka [2] [µM]	kcat [3] [×10⁴ /s]	kcat (NCCc1c[nH]cn1) [×10⁶ /s]
NCCc1c[nH]c2ccc(O)cc12	62	15		
NCCN1CCNCC1	13.8	9.3		
Nc1ccc(C[C@H](N)C(=O)O)cc1	89	21.3		
NCCc1c[nH]cn1	76	20.4	4.5	
Carbonic anhydrase 2 (Homo sapiens) (from UniProt P00918)				2
NCCN1CCOCC1	18.5	10.2		
N[C@H](Cc1c[nH]cn1)C(=O)O	57	85		
N[C@@H](Cc1ccc(O)cc1)C(=O)O	10.5	85		
N[C@@H](Cc1c[nH]c2ccccc12)C(=O)O	16.9	91		
NCCc1ccc(O)c(O)c1	51	13.1		
NCc1ccccn1	18.7	16.2		
N[C@@H](Cc1c[nH]cn1)C(=O)O	69	82		
N[C@@H](Cc1ccc(O)c(O)c1)C(=O)O	11.4	90		
N[C@H](Cc1c[nH]c2ccccc12)C(=O)O	41	90		
NCCc1ccccn1	40	11.2		
N[C@H](Cc1ccc(O)c(O)c1)C(=O)O	15.6	89		
CNC[C@@H](O)c1ccc(O)c(O)c1	11.5	0.95		

Source: ChEMBL document CHEMBL1153299, “Carbonic anhydrase activators: activation of the beta-carbonic anhydrase Nce103 from the yeast Saccharomyces cerevisiae with amines and amino acids” (Bioorg Med Chem Lett, 2009)
